# According to ChEMBL document CHEMBL1121364, “Nucleoside conjugates as potential antitumor agents. 3. Synthesis and antitumor activity of 1-(beta-D-arabinofuranosyl)cytosine conjugates of corticosteroids” (1980):
# Experiments:
# [1] = test system: L1210; assay: Antitumor activity in the mice with intraperitoneal implanted L1210 lymphoid leukemia at the dose of 9.2 and 12.6 mg/kg/day x 5 was determined as mean survival of treated group compared to untreated; 16.5/11; format: functional, Mus musculus
# [2] = test system: L1210; assay: Antitumor activity in the mice with intraperitoneal implanted L1210 lymphoid leukemia at the dose 19.1 and 26 mg/kg/day x 5 was determined as percentage increase in the life span as compared with control tumor bearers; format: functional, Mus musculus
# Summary of the method: (§1)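 Female C3D2F1/J mice (C3H/HeJ × DBA/2J), groups of six to eight, average weight 25 g. Each mouse got 1 × 10^6 L1210 ascites cells ip, taken from DBA/2Ha donor mice bearing 3-5 day tumors. Compound was dissolved in 0.154 N NaOH and neutralized with 0.154 N HCl (final 0.9% NaCl). Dosed ip daily ×5, starting 24 h after implant. Recorded body weight change on day 8, survival range, median survival and 30-day survivors. ILS = (T/C − 1) × 100.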
# [3] = test system: L1210; assay: Antitumor activity in the mice with intraperitoneal implanted L1210 lymphoid leukemia at the dose 9.2 and 12.6 mg/kg/day x 5 was determined as percentage increase in the life span as compared with control tumor bearers; format: functional, Mus musculus
# Summary of the method: (§2)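 C3D2F1/J female mice (C3H/HeJ female × DBA/2J male), groups of six to eight, average weight 25 g. Inoculated ip with 1 × 10^6 L1210 ascites cells taken from DBA/2Ha donor mice bearing 3-5 day old tumors. Compounds were dissolved in 0.154 N NaOH, neutralized with 0.154 N HCl (final 0.9% NaCl), and given ip daily for 5 days from 24 h post-implant. Median survival T/C; ILS = (T/C − 1) × 100; 30-day survivors counted.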
# [4] = test system: L1210; assay: Antitumor activity in the mice with intraperitoneal implanted L1210 lymphoid leukemia at the dose 19.1 and 26 mg/kg/day x 5 was determined as Survival time in days; Range is 9-12 days; format: functional, Mus musculus; summary of the method: as §1
# [5] = test system: L1210; assay: Antitumor activity in mice with intraperitoneal implanted L1210 lymphoid leukemia at the dose 19.1 and 26 mg/kg/day x 5 was determined as weight change (g/mouse) on 8th day; format: functional; summary of the method: as §1
# [6] = test system: L1210; assay: Antitumor activity in the mice with intraperitoneal implanted L1210 lymphoid leukemia at the dose 9.2 and 12.6 mg/kg/day x 5 was determined and number of animals survived on 30 th day were reported; 0/6; format: functional, Mus musculus; summary of the method: as §2
# [7] = test system: L1210; assay: Antitumor activity in the mice with intraperitoneal implanted L1210 lymphoid leukemia at the dose 9.2 and 12.6 mg/kg/day x 5 was determined as Survival time in days; Range is 13-23 days; format: functional, Mus musculus; summary of the method: as §2
# [8] = test system: L1210; assay: Antitumor activity in mice with intraperitoneal implanted L1210 lymphoid leukemia at the dose 9.2 and 12.6 mg/kg/day x 5 was determined as weight change (g/mouse) on 8th day; format: functional; summary of the method: as §1
# [9] = test system: L1210; assay: Antitumor activity in the mice with intraperitoneal implanted L1210 lymphoid leukemia at the dose of 19.1 and 26 mg/kg/day x 5 was determined as mean survival of treated group compared to untreated; 10.5/10; format: functional, Mus musculus; summary of the method: as §2
# [10] = test system: L1210; assay: Antitumor activity in the mice with intraperitoneal implanted L1210 lymphoid leukemia at the dose 19.1 and 26 mg/kg/day x 5 was determined and number of animals survived on 30 th day were reported; 0/8; format: functional, Mus musculus; summary of the method: as §1
# [11] = test system: L1210; assay: In Vitro evaluation for the antiproliferative activity by observing the growth inhibition of L1210 lymphoid leukemia cells in culture at 72 hour; format: functional, Mus musculus
# Summary of the method: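 Growth of L1210 lymphoid leukemia cells in culture measured by Trypan blue exclusion of viable cells after 72 h of drug exposure. ED50 is the concentration giving 50% growth inhibition. In some runs the compound was first preincubated in medium at 37 °C for 24 or 48 h before the assay.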
# [12] = test system: L1210; assay: Antitumor activity in the mice with intraperitoneal implanted L1210 lymphoid leukemia at the dose 25 mg/kg/day x 5 was determined and number of animals survived on 30 th day were reported; 0/8; format: functional, Mus musculus; summary of the method: as §1
# [13] = test system: L1210; assay: Antitumor activity in the mice with intraperitoneal implanted L1210 lymphoid leukemia at the dose 50 mg/kg/day x 5 was determined and number of animals survived on 30 th day were reported; 2/8; format: functional, Mus musculus; summary of the method: as §1
# [14] = test system: L1210; assay: Antitumor activity in the mice with intraperitoneal implanted L1210 lymphoid leukemia at the dose of 25 mg/kg/day x 5 was determined as mean survival of treated group compared to untreated; 16.5/8.5; format: functional, Mus musculus; summary of the method: as §2
# [15] = test system: L1210; assay: Antitumor activity in mice with intraperitoneal implanted L1210 lymphoid leukemia at the dose 25 mg/kg/day x 5 was determined as weight change (g/mouse) on 8th day; format: functional
# Summary of the method: (§3)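 C3D2F1/J female mice (C3H/HeJ × DBA/2J), groups of six to eight, average 25 g, inoculated ip with 1 × 10^6 L1210 ascites cells taken from DBA/2Ha donor mice carrying 3-5 day tumors. Compound dissolved in 0.154 N NaOH, then neutralized with 0.154 N HCl to give 0.9% NaCl. Given ip daily for 5 consecutive days starting 24 h after implantation. Body weight change per mouse recorded on day 8.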
# [16] = test system: L1210; assay: Antitumor activity in the mice with intraperitoneal implanted L1210 lymphoid leukemia at the dose 50 mg/kg/day x 5 was determined as percentage increase in the life span as compared with control tumor bearers; format: functional; conditions: Mus musculus, L1210, ip; summary of the method: as §2
# [17] = test system: L1210; assay: Antitumor activity in the mice with intraperitoneal implanted L1210 lymphoid leukemia at the dose 25 mg/kg/day x 5 was determined as percentage increase in the life span as compared with control tumor bearers; format: functional; conditions: Mus musculus, L1210, ip; summary of the method: as §1
# [18] = test system: L1210; assay: Antitumor activity in the mice with intraperitoneal implanted L1210 lymphoid leukemia at the dose 25 mg/kg/day x 5 was determined as Survival time in days; Range is 14-18 days; format: functional, Mus musculus; summary of the method: as §1
# [19] = test system: L1210; assay: Antitumor activity in the mice with intraperitoneal implanted L1210 lymphoid leukemia at the dose 50 mg/kg/day x 5 was determined as Survival time in days; Range is 15-42 days; format: functional, Mus musculus; summary of the method: as §1
# [20] = test system: L1210; assay: Antitumor activity in the mice with intraperitoneal implanted L1210 lymphoid leukemia at the dose of 50 mg/kg/day x 5 was determined as mean survival of treated group compared to untreated; 24/8; format: functional, Mus musculus
# [21] = test system: L1210; assay: Antitumor activity in the mice with intraperitoneal implanted L1210 lymphoid leukemia at the dose of 75 mg/kg/day x 5 was determined as mean survival of treated group compared to untreated; 17/8.5; format: functional, Mus musculus
# [22] = test system: L1210; assay: Antitumor activity in mice with intraperitoneal implanted L1210 lymphoid leukemia at the dose 75 mg/kg/day x 5 was determined as weight change (g/mouse) on 8th day; format: functional; summary of the method: as §3
# [23] = test system: L1210; assay: Antitumor activity in mice with intraperitoneal implanted L1210 lymphoid leukemia at the dose 50 mg/kg/day x 5 was determined as weight change (g/mouse) on 8th day; format: functional; summary of the method: as §3
# [24] = test system: L1210; assay: Antitumor activity in the mice with intraperitoneal implanted L1210 lymphoid leukemia at the dose 75 mg/kg/day x 5 was determined as Survival time in days; Range is 12-21 days; format: functional, Mus musculus; summary of the method: as §2
# [25] = test system: L1210; assay: Antitumor activity in the mice with intraperitoneal implanted L1210 lymphoid leukemia at the dose 75 mg/kg/day x 5 was determined and number of animals survived on 30 th day were reported; 0/8; format: functional, Mus musculus; summary of the method: as §2
# [26] = test system: L1210; assay: Antitumor activity in the mice with intraperitoneal implanted L1210 lymphoid leukemia at the dose 75 mg/kg/day x 5 was determined as percentage increase in the life span as compared with control tumor bearers; format: functional; conditions: Mus musculus, L1210, ip; summary of the method: as §2
# [27] = test system: L1210; assay: Antitumor activity in the mice with intraperitoneal implanted L1210 lymphoid leukemia at the dose 25 mg/kg/day x 5 was determined as Survival time in days; Range is 7-15 days; format: functional, Mus musculus; summary of the method: as §1
# [28] = test system: L1210; assay: Antitumor activity in the mice with intraperitoneal implanted L1210 lymphoid leukemia at the dose of 100 mg/kg/day x 5 was determined as mean survival of treated group compared to untreated; 9.5/9; format: functional, Mus musculus; summary of the method: as §2
# [29] = test system: L1210; assay: Antitumor activity in the mice with intraperitoneal implanted L1210 lymphoid leukemia at the dose 100 mg/kg/day x 5 was determined as Survival time in days; Range is 8-13 days; format: functional, Mus musculus; summary of the method: as §1
# [30] = test system: L1210; assay: Antitumor activity in the mice with intraperitoneal implanted L1210 lymphoid leukemia at the dose 100 mg/kg/day x 5 was determined as percentage increase in the life span as compared with control tumor bearers; format: functional; conditions: Mus musculus, L1210, ip; summary of the method: as §1
# [31] = test system: L1210; assay: Antitumor activity in the mice with intraperitoneal implanted L1210 lymphoid leukemia at the dose 50 mg/kg/day x 5 was determined and number of animals survived on 30 th day were reported; 0/8; format: functional, Mus musculus; summary of the method: as §1
# [32] = test system: L1210; assay: Antitumor activity in the mice with intraperitoneal implanted L1210 lymphoid leukemia at the dose 50 mg/kg/day x 5 was determined as Survival time in days; Range is 10-17 days; format: functional, Mus musculus; summary of the method: as §1
# [33] = test system: L1210; assay: Antitumor activity in the mice with intraperitoneal implanted L1210 lymphoid leukemia at the dose of 50 mg/kg/day x 5 was determined as mean survival of treated group compared to untreated; 13.5/9; format: functional, Mus musculus; summary of the method: as §2
# [34] = test system: L1210; assay: Antitumor activity in the mice with intraperitoneal implanted L1210 lymphoid leukemia at the dose of 25 mg/kg/day x 5 was determined as mean survival of treated group compared to untreated; 11.5/9; format: functional, Mus musculus; summary of the method: as §2
# [35] = test system: L1210; assay: Antitumor activity in mice with intraperitoneal implanted L1210 lymphoid leukemia at the dose 100 mg/kg/day x 5 was determined as weight change (g/mouse) on 8th day; format: functional; summary of the method: as §3
# [36] = test system: L1210; assay: Antitumor activity in the mice with intraperitoneal implanted L1210 lymphoid leukemia at the dose 100 mg/kg/day x 5 was determined and number of animals survived on 30 th day were reported; 0/8; format: functional, Mus musculus; summary of the method: as §1
structure (smiles),measurement,setting,value
C[C@]12CC[C@H]3[C@@H](CCC4=CC(=O)CC[C@@]43C)[C@@H]1CC[C@@H]2C(=O)O.Nc1ccn([C@@H]2O[C@H](CO)[C@@H](O)[C@@H]2O)c(=O)n1,T/C,[1],16.5
same,ILS,[2],5%
same,ILS,[3],50%
same,Survival time,[4],9 days
same,Weight change,[5],-4.25 g mouse-1
same,Survivors,[6],0
same,Survival time,[7],13 days
same,Weight change,[8],-3.58 g mouse-1
same,T/C,[9],10.5
same,Survivors,[10],0
C[C@]12C[C@H](O)[C@H]3[C@@H](CCC4=CC(=O)CC[C@@]43C)[C@@H]1CC[C@@H]2C(=O)COP(=O)(O)OC[C@H]1O[C@@H](n2ccc(N)nc2=O)[C@@H](O)[C@@H]1O,ED 50,[11],90 nM
same,Survivors,[12],0
same,Survivors,[13],2
same,T/C,[14],16.5
same,Weight change,[15],0.06 g mouse-1
same,ILS at 50 mg/kg/day,[16],200%
same,ILS at 25 mg/kg/day,[17],94%
same,Survival time,[18],14 days
same,Survival time,[19],15 days
same,T/C,[20],24
same,T/C,[21],17
same,Weight change,[22],-0.59 g mouse-1
same,Weight change,[23],-1.24 g mouse-1
same,Survival time,[24],12 days
same,Survivors,[25],0
same,ILS at 75 mg/kg/day,[26],100%
C[C@@H]1C[C@H]2[C@@H]3CCC4=CC(=O)C=C[C@]4(C)[C@@]3(F)[C@@H](O)C[C@]2(C)[C@@]1(O)C(=O)COP(=O)(O)OC[C@H]1O[C@@H](n2ccc(N)nc2=O)[C@@H](O)[C@@H]1O,ED 50,[11],80 nM
same,Survival time,[27],7 days
same,T/C,[28],9.5
same,Survivors,[12],0
same,Survival time,[29],8 days
same,ILS at 100 mg/kg/day,[30],6%
same,Survivors,[31],0
same,Survival time,[32],10 days
same,Weight change,[15],-1.25 g mouse-1
same,ILS at 50 mg/kg/day,[16],50%
same,ILS at 25 mg/kg/day,[17],28%
same,T/C,[33],13.5
same,T/C,[34],11.5
same,Weight change,[35],-2.02 g mouse-1
same,Weight change,[23],-1.05 g mouse-1
same,Survivors,[36],0
